For data set [1], the system named is reverted rat gut sacs. Briefly: Ex vivo curcumin absorption using reverted rat gut sacs. It is filed as in vitro ADME, Male Sprague-Dawley rats. The following applies: serosal fluid + sac tissue; 100 μg/mL, 60 minutes, 37°C; mean ± SE, n = 4. In short, it runs like this: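 Rats (210 ± 10 g) killed by i.p. urethane/α-chloralose overdose. Small intestine rinsed with 0.9% saline, split into duodenum, jejunum and ileum in 37°C TC-199 (pH 7.4), everted, and tied into ~2 cm medium-filled sacs. Sacs shaken at 37°C in TC-199 with added 100 μg/mL test compound or nanoformulation, 1 h. Serosal fluid and acetonitrile-homogenized tissue protein-precipitated with internal standard, then analysed by HPLC; amounts summed.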

Data set [2] is described as follows: Cumulative excretion of curcumin in feces and urine. It is filed as in vivo, Male Sprague-Dawley rats. The following applies: rat, oral, 1 g/kg; collected up to 72 hours.
Data set [3] in a line: Oral pharmacokinetics of curcumin in plasma of freely mobile rats. It is filed as in vivo, Male Sprague-Dawley rats. The following applies: for AUC/dose: mean ± SEM, n = 4. In short, it runs like this:
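Male Sprague-Dawley rats (215 ± 10 g) had jugular catheters placed under pentobarbital (50 mg/kg ip) and were used freely moving one day later. They were dosed by gavage at 1 g/kg. Heparinized jugular blood was drawn from 15 to 480 min, and plasma was stored at −20°C. Samples were assayed by HPLC with an internal standard (425 nm; acetonitrile/10 mM phosphate pH 3.5). Noncompartmental analysis, n = 4.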

The mark [4] stands for this setting: male, Sprague-Dawley, rat, plasma, po, 1 g/kg.

In general, AUC refers to concentration integrated over time. A lower AUC goes with less exposure. By Cmax is commonly meant the maximum level reached in the sampled fluid or tissue. In general, Tmax refers to the time from dosing to the highest level. In the case of `COc1cc(/C=C/C(=O)CC(=O)/C=C/c2ccc(O)c(OC)c2)ccc1O` [Curcumin], in data set [1], the “Curcumin amount after incubation, duodenum” value was determined as 0.47 ± 0.04 µg; the “Curcumin amount after incubation, ileum” value was found to be 0.85 ± 0.02 µg; the “Curcumin amount after incubation, jejunum” value was determined as 1.01 ± 0.05 µg. Further, in data set [2], the “Accumulated percentage of curcumin in urine” value is recorded as ~0% and the “Accumulated percentage of unabsorbed curcumin in feces” value is ~90%. Further, in data set [3] (setting [4]), the AUC is 104 ng·h/mL, the concentration peaked (Cmax) at 28 ± 10 ng/mL and the Tmax was 45 min. In addition, the “Time for which curcumin could be detected in plasma after oral ingestion” value in data set [3] (rat plasma, oral, 1 g/kg (b48 prints 1 mg/kg)) worked out at 6 h. Moreover, the AUC/dose in data set [3] (rat plasma, oral, 1 g/kg) amounted to 0.0062 ± 0.003. The AUC/dose in data set [3] (rat plasma, oral, 1 g/kg, listed as curcumin alone) was 0.0062.

The values above are taken from PMC3384366 (International Journal of Nanomedicine, 2012).
